The text below walks through data of PubChem BioAssay.

Unmarked numbers belong to inactive results. Records with an inconclusive call do not appear. Activity calls are given as the source filed them.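 Rule for the calls, unless noted: active = growth inhibition above 25% in both replicates, a cutoff set 3 SD above the mean; inconclusive = above 25% in only one replicate; inactive = the rest.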

The viability is a read-out of living cells in per cent, often relative to untreated cells. As usually defined, the inhibition is the drop in the measured response relative to a control, in per cent.

Experiment [1] can be described thus: OD615 S. cerevisiae growth inhibition, permissive medium, pilot counter-assay, permissive growth control for S. cerevisiae lifespan shortening project (AID 705). To be noted: OD615, 24 h, at 10 µM, hits give high values. A digest of the protocol:
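Material: engineered DeaD yeast; compound dosing: one dose 10 µM, DMSO 0.25% final; measure: yeast growth inhibition indicated by reduced 24 h OD615; detection: OD615 turbidity read; incubation: cells pre-grown 4 h, then 24 h compound exposure, 30 °C humidified; medium: permissive synthetic complete medium with raffinose and galactose carbon sources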

A short description of experiment [2]: Restrictive medium S. cerevisiae growth inhibition, OD615, pilot screen of yeast lifespan reduction project, restrictive growth control (AID 706;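 active = growth inhibition above a set limit, 3 SD over mean compound inhibition, in both replicates, cut at about 43% in these data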;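 note: modified DeaD lifespan yeast strain shifted to restrictive glucose medium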). To be noted: OD615, 48 h, at 10 µM, hits give high values. In outline:
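material = engineered S. cerevisiae DeaD strain | medium = glucose-based CSMM-D restrictive medium | times = 4 h pre-incubation, 48 h exposure at 30 °C | technique = OD615 absorbance reading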

Experiment [3] is described as follows: viability gain of MRP-1-high H69AR cells under doxorubicin, pilot screen, MRP-1 activator project, CellTiter-Glo, duplicate (AID 807;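 active = viability increase at or above a cutoff of the median across tested compounds plus 3 SD, cut at about 8.5% in these data, passing the limit was not always enough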;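 note: compound pretreatment 18-22 h then 72 h combined with doxorubicin; 0% = doxorubicin alone and 100% = vehicle without doxorubicin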). To be noted: H69AR viability with doxorubicin, CellTiter-Glo luminescence; at 10 µM; hits give high values.
A short description of experiment [4]: growth suppression of PTEN-deleted HCT116, pilot screen, cell-based, HCT116 clonal line, CellTiter-Glo (AID 824;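 active = viability at or below 27.92% in each of two runs, the all-compound median minus 4 SD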;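 note: 0% = 20 µM Hyamine control and 100% = vehicle cell control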). To be noted: 60 h, at 10 µM, hits give low values.
Experiment [5] is described as follows: inhibitors of the yeast RAM network, pilot screen, dse1pr::URA3 reporter, 5-FOA selection (AID 869;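 active = inhibition over a set limit, the all-compound mean plus 3 SD, in both replicate runs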;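 note: 0% = DMSO wells with no growth and 100% = 10 µM 1-NA-PP1 with full growth; RAM network block rescues cells from 5-FOA so hits raise OD615 growth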). To be noted: S. cerevisiae dse1pr::URA3 5-FOA growth, OD615, 2 d; at 10 µM; hits give high values; strain carries analog-sensitive mutant Cbk1 kinase.
Experiment [6] is described as follows: RAM signaling pathway blockade in yeast – S. cerevisiae, Pdr1DBD-CYC8 efflux-inhibited sensitized strain, primary screen (AID 1298;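 active = RAM network inhibition above 8.4% in each of two replicates, 3 SD over the compound average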;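 note: 0% = DMSO untreated cells without growth and 100% = 10 µM 1-NA-PP1 full growth; higher means more yeast growth rescued from 5-FOA killing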). To be noted: S. cerevisiae cbk1-as DSE1-URA3 strain, 5-FOA growth OD615, 2 d; at 50 µM; hits give high values.

Consider `COc1ccc(OC)c(NC(=O)C(CC(C)C)NC(=O)C2CCCCC2)c1` (stereo not given), for which the growth inhibition in experiment [1] is -5.08%; in experiment [2], 11.6%. Besides, the viability increase in experiment [3] was -5.29%. In addition, the viability in experiment [4] is 86%. In addition, the inhibition in experiment [5] was 1.02%. Also, in experiment [6], the RAM network inhibition is 3.18%.
For the molecule `O=C(CCCC(=O)N1CCCc2ccccc21)N1CCCc2ccccc21`, the growth inhibition was -8.11% in experiment [1] and -5.5% in experiment [2]. For the same molecule, the viability increase in experiment [3] was -4.74%. For the same molecule, in experiment [4], the viability was 95.3%. For the same molecule, in experiment [5], the inhibition was 2.04%. In addition, the RAM network inhibition in experiment [6] is 1.5%.
Turning to `O=C(c1ccco1)N1CCCC(c2nc(-c3ccc(S(=O)(=O)NCc4ccccc4)cc3)no2)C1` (stereo not given), the figures for the growth inhibition in experiment [1] and in experiment [2] were -8.47% and -27.3%, respectively. Also, in experiment [3], the viability increase is -2.74%. The viability in experiment [4] is 47.4%. Besides, in experiment [5], the inhibition was 1.58%. For the same molecule, the RAM network inhibition in experiment [6] was 3.3%.
Turning to `COc1ccc(C2CC(=O)C(C=NCCO)=C(O)C2)cc1OC` (stereo not given), the results for the growth inhibition in experiment [1] and in experiment [2] were -5.79% and 4.22%, respectively. Besides, in experiment [3], the viability increase is 1.21%. Further, in experiment [4], the viability was 105%. In addition, the inhibition in experiment [5] is -0.07%. Moreover, the RAM network inhibition in experiment [6] is -0.41%.
For the molecule `COc1ccc(NC2CS(=O)(=O)CC2NCc2ccco2)cc1` (stereo not given), the growth inhibition in experiment [1] was 3.62%; in experiment [2] it was -15.4%. For the same molecule, the viability increase in experiment [3] is -4.04%. In addition, the viability in experiment [4] is 96.2%. In experiment [5], the inhibition was 1.94%. Also, the RAM network inhibition in experiment [6] was 4.2%.
Regarding `COc1ccc(S(=O)(=O)N2CCC(C(=O)N3CCN(c4ccccc4OC)CC3)CC2)cc1`, the growth inhibition is -8.7% in experiment [1] and -3.36% in experiment [2]. Besides, in experiment [3], the viability increase was -2.71%. Also, the viability in experiment [4] is 86.8%. The inhibition in experiment [5] was -0.505%. Moreover, the RAM network inhibition in experiment [6] is 0%.
Consider `CCCCN1C(=O)C(O)(CC(=O)c2ccco2)c2cc(Br)ccc21` (stereo not given), for which the growth inhibition was 2.79% in experiment [1] and 2.35% in experiment [2]. In experiment [3], the viability increase is -6.26%. For the same molecule, in experiment [4], the viability is 11.5% (active). Moreover, the inhibition in experiment [5] was -0.765%. For the same molecule, the RAM network inhibition in experiment [6] was -1.34%.
Take `CCNc1nc(Oc2ccc(C(=O)OCC)cc2)nc(SC)n1`: the growth inhibition in experiment [1] was -5.11%; in experiment [2], 1.57%. For the same molecule, the viability increase in experiment [3] was -1.58%. In addition, the viability in experiment [4] is 78.9%. Further, the inhibition in experiment [5] is 2.05%. Also, the RAM network inhibition in experiment [6] is 2.82%.
Turning to `O=C(NC1(C(F)(F)F)Oc2ccccc2O1)N1CCCC1`, the growth inhibition was -3.63% in experiment [1] and -7.95% in experiment [2]. In addition, in experiment [3], the viability increase was -6.12%. For the same molecule, the viability in experiment [4] was 81.3%. Further, the inhibition in experiment [5] was 0.56%. Besides, in experiment [6], the RAM network inhibition is 1.58%.
Consider `COC(=O)C1=C(C)NC2=C(C(=O)CC(c3cccs3)C2)C1c1ccsc1` (stereo not given), for which the figures for the growth inhibition in experiment [1] and in experiment [2] were -7.01% and 2.53%, respectively. The viability increase in experiment [3] is -6.75%. For the same molecule, in experiment [4], the viability was 40.1%. Further, in experiment [5], the inhibition is 1.25%. Further, the RAM network inhibition in experiment [6] was 4.86%.
`CCCOc1nc2c(c(=O)n(C)c(=O)n2C)n1Cc1cccc2ccccc12`: the growth inhibition in experiment [1] was -12.5%; in experiment [2], -0.875%. In addition, in experiment [3], the viability increase is -4.04%. The viability in experiment [4] is 57.7%. Besides, the inhibition in experiment [5] was 0.84%. The RAM network inhibition in experiment [6] was 1.64%.
As to `CCOC(=O)N1CCC(NC(=O)C(CC(C)C)NC(=O)C2CCCCC2)CC1` (stereo not given), the growth inhibition in experiment [1] is -6.28%; in experiment [2] it was -1.08%. Further, in experiment [3], the viability increase is -2.08%. In experiment [4], the viability was 100%. Further, the inhibition in experiment [5] was 2.41%. For the same molecule, the RAM network inhibition in experiment [6] is 1.8%.
For `Cc1cc(NC(=O)COC(=O)C2CCN(S(=O)(=O)c3ccc(Cl)cc3)CC2)no1`, the growth inhibition was 4.11% in experiment [1] and -2.37% in experiment [2]. Further, in experiment [3], the viability increase is -2.01%. In addition, in experiment [4], the viability was 98.9%. The inhibition in experiment [5] was 1.19%. Besides, in experiment [6], the RAM network inhibition is 1.38%.
With `O=C(Nc1ccc(Cl)cc1)N(Cc1cccs1)Cc1cccs1`, the growth inhibition in experiment [1] is -13.9%; in experiment [2], -21.5%. Moreover, the viability increase in experiment [3] is -0.55%. Moreover, in experiment [4], the viability is 64.9%. In addition, the inhibition in experiment [5] was 2.13%. Further, the RAM network inhibition in experiment [6] was 8.73%.
Consider `CC(Oc1ccc(Cl)cc1Cl)C(=O)NCc1ccncc1` (stereo not given), for which the growth inhibition in experiment [1] was -10.3%; in experiment [2], -7.06%. The viability increase in experiment [3] was -4.17%. Further, the viability in experiment [4] was 89.1%. Besides, the inhibition in experiment [5] was 1.26%. Besides, in experiment [6], the RAM network inhibition was 1.89%.
As for `Cc1ccc(N(CC(=O)NC2CC3CCC2C3)S(C)(=O)=O)cc1C` (stereo not given), the growth inhibition in experiment [1] is -2.18%; in experiment [2] it was -4.39%. For the same molecule, in experiment [3], the viability increase was -2.03%. Moreover, the viability in experiment [4] is 96.8%. The inhibition in experiment [5] is 1.26%. For the same molecule, in experiment [6], the RAM network inhibition was 5.17%.
On to `O=C(c1ccc(CN2CCOCC2)cc1)N1CCC(Cc2ccccc2)CC1`, for which the values for the growth inhibition in experiment [1] and in experiment [2] were -5.94% and -3.29%, respectively. The viability increase in experiment [3] is -0.71%. Besides, in experiment [4], the viability is 93.1%. The inhibition in experiment [5] is 1.29%. Besides, the RAM network inhibition in experiment [6] is 9.1%.
Take `CC(Oc1ccc(Cl)cc1)C(=O)Nc1nccs1` (stereo not given): the growth inhibition is -5.8% in experiment [1] and -5.78% in experiment [2]. In addition, in experiment [3], the viability increase was -1.86%. Further, in experiment [4], the viability is 87%. Besides, the inhibition in experiment [5] is 1.31%. In addition, in experiment [6], the RAM network inhibition is 2.7%.
`COc1ccc(CNC(=O)CSc2nnnn2-c2ccc(O)cc2)cc1`: the results for the growth inhibition in experiment [1] and in experiment [2] were -0.35% and -9.08%, respectively. In addition, the viability increase in experiment [3] was -4.35%. The viability in experiment [4] is 98.6%. In addition, the inhibition in experiment [5] was 2.5%. Besides, the RAM network inhibition in experiment [6] is 3.74%.
In the case of `CSc1nnc2c(n1)OC(c1cn(C)c3ccccc13)N(C(C)=O)c1ccccc1-2` (stereo not given), the growth inhibition in experiment [1] is -8.46%; in experiment [2] it was -4.85%. The viability increase in experiment [3] was -2.79%. Moreover, the viability in experiment [4] is 98.9%. Further, in experiment [5], the inhibition is 1.54%. In experiment [6], the RAM network inhibition is 3.59%.
